Results: ChEMBL document CHEMBL1142963, “Novel sigma receptor ligands: synthesis and biological profile” (J Med Chem, 2007)
The source made the active and inactive calls. The calls are words filed in the database; no cut-off is given here.

How the values were obtained:
Rattus norvegicus [1] = species: Rattus norvegicus; test: Increase in TG-2 expression in albino Wistar rat primary 14 DIV astroglial cell at 25 uM after 24 hrs by CLSM analysis; assay type: functional
In short: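 Astrocytes at 14 DIV were treated with 25 µM for 24 h and fixed in 4% paraformaldehyde for 20 min. They were blocked with 1% normal serum for 1 h, then incubated overnight with anti-TG-2 monoclonal (1:500), followed by FITC and TRITC anti-IgG (1:64, 2 h each). Confocal imaging at fixed settings measured cytosolic and nuclear fluorescence intensity versus control after nonspecific subtraction.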

Rattus norvegicus [2] = species: Rattus norvegicus; test: Increase in TG-2 expression in albino Wistar rat primary astroglial cells at 25 uM after 24 hrs; assay type: functional
In short: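 Primary Wistar rat astrocytes at 14 DIV were exposed to ligand 25 µM for 24 h. Densitometric percentage of TG-2 versus untreated control; HUVEC extract as positive control. Mean ± SD of four experiments.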

[3] = Increase in apoptosis in albino Wistar rat primary 14 DIV astroglial cells at 25 uM after 24 hrs by TUNEL assay relative to control; assay type: functional
In short: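 Astrocytes at 14 DIV were treated 24 h at 25 µM. TUNEL labelling with fluorescein-dUTP at free 3′-OH DNA ends; apoptotic cells appear green (FITC), nonapoptotic cells red (PI). Apoptotic cells were counted against all cells in 10 random fields per dish and expressed as a percentage.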

Rattus norvegicus [4] = species: Rattus norvegicus; test: Decrease of caspase 3 cleavage in albino Wistar rat primary astroglial cells at 25 uM after 24 hrs relative to control; assay type: functional
In short: (§1)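 Primary astrocytes from 1–2-day-old Wistar rat brains were grown 14 DIV, then exposed to ligand 25 µM for 24 h. Cells were lysed and sonicated, and 30 µg protein was run on 10% SDS-PAGE. Mean ± SD of four experiments; t test.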

Rattus norvegicus [5] = species: Rattus norvegicus; test: Activity at sigma 2 receptor in rat astroglial cells; assay type: cell-based
[6] = Displacement of [3H]DTG rom guinea pig brain sigma 2 receptor; parameters: species or system Cavia porcellus
[7] = molecular target: Sigma non-opioid intracellular receptor 1 (Cavia porcellus, UniProt Q60492); test: Displacement of [3H](+)-pentazocine from guinea pig brain sigma 1 receptor
Sequence of Sigma non-opioid intracellular receptor 1 (Q60492 whole entry): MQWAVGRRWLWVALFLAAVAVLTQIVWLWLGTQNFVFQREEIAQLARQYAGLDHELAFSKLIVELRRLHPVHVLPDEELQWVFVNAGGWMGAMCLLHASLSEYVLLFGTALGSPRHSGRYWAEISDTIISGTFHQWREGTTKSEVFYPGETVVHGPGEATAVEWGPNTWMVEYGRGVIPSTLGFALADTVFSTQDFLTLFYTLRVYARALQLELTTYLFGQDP

Rattus norvegicus [8] = species: Rattus norvegicus; test: Increase of caspase 3 cleavage in albino Wistar rat primary astroglial cells at 25 uM after 24 hrs relative to control; assay type: functional; in short: as §1

Row | Compound | Ki [6] [nM] | Ki [7] [nM] | also measured
1 | CN(C)CCN(C)CCc1ccc(Cl)c(Cl)c1 |  |  | Activity (Rattus norvegicus [1]): Active; Activity (Rattus norvegicus [2]): inactive; Ratio [3]: 7%; Activity (Rattus norvegicus [4]): Active; Activity (Rattus norvegicus [5]; filed as agonist): Agonist
2 | COC(=O)C1(c2ccc(C)cc2)CC1CN1CCN(c2ccccn2)CC1 (stereo not given) | 2170 | 497 | 
3 | COC(=O)C1(c2ccccc2)CC1CN1CCN(c2ccccn2)CC1 (stereo not given) | 6290 | 1330 | 
4 | CC[C@H]1C[C@@H]2C[C@H]3c4[nH]c5ccc(OC)cc5c4CCN(C2)[C@@H]13 [IBOGAINE] |  | 250 | 
5 | COC(=O)C1(c2ccc(C)cc2)CC1CN1CCN(c2ncccn2)CC1 (stereo not given) | 3360 | 353 | 
6 | COC(=O)C1(c2ccc([N+](=O)[O-])cc2)CC1CN1CCC(O)(c2ccccc2)CC1 (stereo not given) | 18 | 1.9 | 
7 | COC(=O)C1(c2ccc([N+](=O)[O-])cc2)CC1CN1CCN(c2ccccn2)CC1 (stereo not given) | > 10000 | 769 | 
8 | COC(=O)C1(c2ccc(Cl)cc2)CC1CN1CCN(c2ccccn2)CC1 (stereo not given) | 2400 | 707 | 
9 | COC(=O)C1(c2ccc(Cl)cc2)CC1CN1CCC(O)(c2ccccc2)CC1 (stereo not given) | 19 | 1.7 | 
10 | Cc1ccccc1NC(=N)Nc1ccccc1C [DITOLYLGUANIDINE] | 49 |  | 
11 | COC(=O)C1(c2ccccc2)CC1CN1CCC(Cc2ccccc2)CC1 (stereo not given) | 13.2 | 2.2 | 
12 | CC(C)=CCN1CC[C@]2(C)c3cc(O)ccc3C[C@H]1[C@H]2C [(+)-PENTAZOCINE] | 1540 |  | Activity (Rattus norvegicus [4]): Active; Activity (Rattus norvegicus [5]): inactive
13 | COC(=O)C1(c2ccc(Cl)cc2)CC1CN1CCN(c2ncccn2)CC1 (stereo not given) | 2710 | 350 | 
14 | COC(=O)C1(c2ccc(OC)cc2)CC1CN1CCC(Cc2ccccc2)CC1 (stereo not given) | 14 | 1 | 
15 | COC(=O)C1(c2ccccc2)CC1CN1CCN(c2ncccn2)CC1 (stereo not given) | > 10000 | 3090 | 
16 | COC(=O)C1(c2ccc(Cl)cc2)CC1CN1CCC(Cc2ccccc2)CC1 (stereo not given) | 11.9 | 0.82 | 
17 | COC(=O)C1(c2ccc(N)cc2)CC1CN1CCN(c2ccccn2)CC1 (stereo not given) | > 10000 | > 10000 | 
18 | COC(=O)C1(c2ccc(OC)cc2)CC1CN1CCC(O)(c2ccccc2)CC1 (stereo not given) | 53 | 3.1 | 
19 | COC(=O)C1(c2ccc(OC)cc2)CC1CN1CCN(c2ccccn2)CC1 (stereo not given) | > 10000 | 1260 | 
20 | COC(=O)C1(c2ccc([N+](=O)[O-])cc2)CC1CN1CCC(Cc2ccccc2)CC1 (stereo not given) | 9 | 0.68 | 
21 | COC(=O)C1(c2ccc([N+](=O)[O-])cc2)CC1CN1CCN(c2ncccn2)CC1 (stereo not given) | > 10000 | 619 | 
22 | COC(=O)C1(c2ccc(OC)cc2)CC1CN1CCN(c2ncccn2)CC1 (stereo not given) | > 10000 | 2030 | 
23 | COC(=O)C1(c2ccc(N)cc2)CC1CN1CCN(c2ncccn2)CC1 (stereo not given) | 3590 | > 10000 | 
24 | COC(=O)C1(c2ccc(C)cc2)CC1CN1CCC(Cc2ccccc2)CC1 (stereo not given) | 8.9 | 0.97 | 
25 | COC(=O)C1(c2ccccc2)CC1CN1CCC(O)(c2ccccc2)CC1 (stereo not given) | 34 | 3.1 | 
26 | CC[C@H]1C[C@H]2C[C@H]3c4[nH]c5ccc(OC)cc5c4CCN(C2)[C@@H]13 [IBOGAINE] | 9310 |  | Activity (Rattus norvegicus [1]): Active; Activity (Rattus norvegicus [2]): Active; Ratio [3]: 95%; Activity (Rattus norvegicus [8]): Active; Activity (Rattus norvegicus [5]; filed as agonist): Agonist
27 | O=C(CCCN1CCC(O)(c2ccc(Cl)cc2)CC1)c1ccc(F)cc1 |  |  | Activity (Rattus norvegicus [1]): Active; Activity (Rattus norvegicus [5]; filed as agonist): Agonist
